An excerpt weighted towards active compounds, which were near 5.3% of everything screened.
NALP3 yeast inh: inhibitors of NALP3 inflammasome in yeast | Yeast reconstituted NLRP3/ASC/caspase-1, beta-gal luminescence, 24 h | inhibition, % at 10 µM | hit rate 0.39% among 330,000;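 active means inhibition of 50% or more; inactive means inhibition below 50%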;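 further: plate controls were induced DMSO wells for no effect and uninduced yeast grown without galactose for full effect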
Mdm2 MdmX PPI: inhibitors of human Mdm2/MdmX interaction; O15151+Q00987; SaOS-2 split-luciferase Mdm2/MdmX complementation, luminescence; inhibition, % at 8 µM; hit rate 3% among 330,000;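 active means inhibition of at least 50% at 8 µM in the primary screen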
Target sequence (O15151 whole entry, looked up): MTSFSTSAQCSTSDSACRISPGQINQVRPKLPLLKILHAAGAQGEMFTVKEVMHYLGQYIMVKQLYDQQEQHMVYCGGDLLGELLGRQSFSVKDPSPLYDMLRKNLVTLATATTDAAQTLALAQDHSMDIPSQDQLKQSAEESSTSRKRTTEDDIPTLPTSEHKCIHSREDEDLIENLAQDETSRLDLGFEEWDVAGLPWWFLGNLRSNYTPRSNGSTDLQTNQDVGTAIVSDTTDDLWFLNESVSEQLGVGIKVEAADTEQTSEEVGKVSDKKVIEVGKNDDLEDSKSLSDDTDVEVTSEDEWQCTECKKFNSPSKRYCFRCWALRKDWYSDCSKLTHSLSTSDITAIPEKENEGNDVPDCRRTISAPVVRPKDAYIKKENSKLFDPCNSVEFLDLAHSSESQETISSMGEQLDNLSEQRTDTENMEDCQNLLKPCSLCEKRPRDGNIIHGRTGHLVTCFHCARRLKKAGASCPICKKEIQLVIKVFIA
Target sequence (Q00987 whole entry, looked up): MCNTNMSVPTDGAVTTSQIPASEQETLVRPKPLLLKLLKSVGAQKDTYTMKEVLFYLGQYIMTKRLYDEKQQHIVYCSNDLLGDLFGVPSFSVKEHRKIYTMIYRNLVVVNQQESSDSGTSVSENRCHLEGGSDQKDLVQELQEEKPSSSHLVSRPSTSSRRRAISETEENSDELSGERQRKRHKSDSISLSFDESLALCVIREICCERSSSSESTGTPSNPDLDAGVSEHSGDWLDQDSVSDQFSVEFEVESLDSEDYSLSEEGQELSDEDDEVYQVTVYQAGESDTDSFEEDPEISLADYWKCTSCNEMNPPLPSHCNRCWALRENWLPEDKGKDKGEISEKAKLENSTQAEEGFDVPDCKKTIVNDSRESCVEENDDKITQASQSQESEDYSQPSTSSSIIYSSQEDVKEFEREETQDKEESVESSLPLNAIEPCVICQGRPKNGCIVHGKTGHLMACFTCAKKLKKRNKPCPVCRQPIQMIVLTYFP
CSC inhib: blocks cancer stem cells; cancer stem cell-like cells viability, luminescence; AID 2717; inhibition, % at 7.5 µM; hit rate 1.1% among 300,000; in the data active means inhibition above about 75%; inconclusive means no clear call, values can overlap the other calls; tested in HMLE shEcad cells
T cruzi repl: T. cruzi replication inhibition; T. cruzi beta-gal in NIH3T3, luminescence, 90 h; hit rate 1.4% among 300,000; inhibition, % (no concentration beside the values);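 active means mean inhibition across valid replicates above about 55%, limit read from the data; inconclusive means mean below that limit but half or more replicates reach it; inactive means mean below it, under half of replicates reach it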;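 further: signal also drops with host cell toxicity which is not excluded here; 0% = plate median of DMSO wells and 100% = zero luminescence signal; higher percent means less beta-gal luminescence so fewer parasites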
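Material: NIH/3T3 host cells with β-galactosidase reporter T. cruzi; Input: 5,000 host fibroblasts per well; Medium: DMEM, 2% fetal bovine serum; Compound: 50 nL DMSO compound solution per well; Schedule: 3 h host attachment, then at least 90 h co-culture; Detection: luminescent β-galactosidase signal after 60 min lysis.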
Beta cell apopt: blocks beta cell apoptosis; INS-1E cytokine-induced death, ATP luminescence, 48 h; percent of positive-control rescue, neutral wells zero; hit rate 0.8% among 300,000; protection from apoptosis, % (concentration not given with the values); AID 435005;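 active means Every replicate reaches about 75%, or at least half do and their mean reaches it too, limit read from the data; inconclusive means At least half of replicates reach the limit but their mean does not; inactive means Under half of replicates reach the limit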;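 further: 0% = cytokine-treated negative control wells and 100% = positive control rescue; higher means more ATP so stronger rescue from cytokine killing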
Calb FLC: affects C. albicans growth with fluconazole | C. albicans CaCi-2 + fluconazole, Alamar Blue growth, 48 h | growth inhibition, % (test concentration not listed) | hit rate 0.57% among 300,000;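 active means growth inhibition above about 58% in most replicates, limit read from the data, passing the limit was not always enough; inconclusive means exactly half the replicates above a set limit; inactive means most replicates below a set limit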;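 further: all wells also contain fluconazole at 8 µg/ml as a sub-toxic cotreatment; 0% = median of DMSO wells and 100% = median of geldanamycin control wells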
Mdm2-MdmX conf: human Mdm2/MdmX binding inhibition, confirmed. shares compounds with Mdm2 MdmX PPI. luminescent assay. inhibition, % at 8 µM. hit rate 55% among 10,000. AID 489028; in the data active means inhibition above about 40%
Full FLuc ctr: full-length luciferase inhibition in Mdm2/MdmX counter-screen | shares compounds with Mdm2 MdmX PPI | SaOS-2 full-length luciferase counterscreen, luminescence | inhibition, % at 8 µM | hit rate 77% among 6,200;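 active means mean inhibition at 8 µM reaching about 37%, which flags the compound as non-specific, limit read from the data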;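 further: p53-null SaOS-2 cells with luciferase driven by a doxycycline-inducible promoter; compound on cells about two nights before reading with doxycycline added after day one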
* marks the source's active call; other numbers are inactive results; ? = inconclusive; . = no result given.

SMILES	NALP3 yeast inh	Mdm2 MdmX PPI	CSC inhib	T cruzi repl	Beta cell apopt	Calb FLC	Mdm2-MdmX conf	Full FLuc ctr
CCCCn1c(=O)c(C(=O)Nc2ccccc2S(N)(=O)=O)c(O)c2ccccc21	18	52*	41	-3	3	-5	48*	40*
Cc1ccc(C(=O)N[C@@H](C)CN2C3=NC[C@@H](Cc4ccccc4)N3C[C@H]2Cc2ccc(O)cc2)cc1Br	3	69*	23	29	6	-21	33	.
C=CCn1c(O)c(C(CC)=NCc2ccc3c(c2)OCO3)c(=O)[nH]c1=O	22	55*	5	10	-9	-35	5	.
COc1cc(O)c(C(=O)O)c(-c2cc(O)c(O)cc2C)c1	19	7	-6	-14	.	-7	.	.
C[C@]12CC[C@H](O)C[C@H]1CC[C@@H]1[C@@H]2CC[C@]2(C)[C@@H](C3=CC(=O)OC3)CC[C@]12O	28	75*	95*	.	-3	.	73*	53*
CCOC(=O)C(O)(c1ccc(NC(=O)c2ccc(Cl)c(Cl)c2)cc1)C(F)(F)F (stereo not given)	22	20	26	51	6	17	.	.
COc1ccc(NC(=O)c2cn(CCC#N)nc2-c2cccc([N+](=O)[O-])c2)cc1	9	-21	-6	-2	0	8	.	.
c1ccc2c(c1)Sc1ccccc1N2CC1CN2CCC1CC2 (stereo not given)	17	75*	10	18	-2	.	44*	84*
COc1ccc(OC)c(N2C(=O)/C(=C/c3ccco3)C(=O)NC2=S)c1	29	26	-9	-4	-3	-2	.	.
COc1ccc(C(=O)N2C[C@H]3C[C@@H](C2)c2cccc(=O)n2C3)cc1OC	19	-5	-4	3	-10	-4	.	.
Cc1nc2c(=O)n(C)c(=O)nc-2n(C)n1	26	74*	2	31	106*	19	58*	19
CCCCCCCSc1cc(OC)c(CCN(C)C)cc1OC	10	74*	34	40	-2	38	29	.
O=C(NC(=O)N1CCC2(CC1)OCCO2)c1ccc(Cl)cc1	1	-7	-2	-9	-3	2	.	.
N[C@@]1(C(=O)O)CC[C@@H](C(=O)O)C1	3	20	-3	.	3	.	.	.
CCN1CCN(c2nc3c(c(=O)[nH]2)CCCC3)CC1	29	-9	8	-9	-3	-2	.	.
CCCCCCCCn1sccc1=O	8	80*	60	.	2	.	-2	.
CC(C)c1oc(=O)cc2c1[C@@H](O)[C@H]1OC(=O)[C@@]3(C)C[C@@H](O)[C@@H](O)[C@@]2(C)C13 (stereo not given in full)	-3	81*	43	-23	12	15	58*	30
c1ccc2c(c1)OCC(C1=NCCN1)O2 (stereo not given)	29	57*	5	-4	.	-6	16	.
CCCCCn1c(=O)c(C(=O)Nc2cnccn2)c(O)c2ccccc21	34	52*	0	-18	73	10	48*	51*
Cc1ccc(S(=O)(=O)c2nc(-c3ccccc3Cl)oc2N(C)C2CCN(C)CC2)cc1	22	72*	41	.	7	.	8	.
CCCCCn1c(=O)c(C(=O)Nc2cc(C)ccn2)c(O)c2ccccc21	33	10	30	0	-3	4	.	.
O=C1NC(=S)NC(=O)C1=Cc1ccc(OCC(=O)N2CCCC2)cc1	7	9	.	-29	3	1	.	.
C[C@]12CC[C@H](O)C[C@H]1CC[C@@H]1[C@@H]2C[C@@H](O)[C@]2(C)[C@@H](C3=CC(=O)OC3)CC[C@]12O	18	73*	84*	.	5	.	73*	34
CN1/C(=C\C=Nc2ccccc2)C(C)(C)c2ccccc21	15	8	-5	15	.	-15	.	.
CCCCCCCn1c(=O)c(C(=O)Nc2cnccn2)c(O)c2ccccc21	45	65*	70	6	67	36	43*	44*
SMILES	NALP3 yeast inh	Mdm2 MdmX PPI	CSC inhib	T cruzi repl	Beta cell apopt	Calb FLC	Mdm2-MdmX conf	Full FLuc ctr
COc1ccc(-c2cc(-c3ccccc3)[n+](C)c(-c3ccccc3)c2)cc1	17	55*	-12	55*	109*	103*	36	52*
COc1ccc(Oc2cc(NC(=O)c3nn(C)cc3[N+](=O)[O-])cc([N+](=O)[O-])c2)cc1	22	76*	.	-1	2	7	96*	46*
O=c1[nH]c(=O)n(-c2ccccc2F)c(O)c1C=NCCC1=CCCCC1	12	16	-15	-11	-4	34	.	.
CCCCn1c(=O)c(C(=O)NCc2ccncc2)c(O)c2ccccc21	13	51*	16	22	-8	?	20	.
Cc1c(C(=O)N2CCC3(CC2)OCCO3)oc2ccc(S(=O)(=O)N3CCCCC3)cc12	-10	13	15	-2	-12	5	.	.
Cc1ccc(C2=NC(C)(C)N3C2C3c2ccc([N+](=O)[O-])cc2)cc1 (stereo not given)	18	-9	10	0	-6	0	.	.
CC1(C)N2CC3([N+](=O)[O-])CN1CC([N+](=O)[O-])(C2)C3	-11	-34	-11	-4	-8	-4	.	.
O=C1C2CCN(CC2)C1Cc1ccccc1O (stereo not given)	15	-3	3	-12	-6	2	.	.
COc1ccc(N2C(=O)NC(=O)C(CCc3ccncc3)(CCc3ccncc3)C2=O)cc1	8	16	-2	0	-1	-13	.	.
Cc1ccc(C(=O)N[C@@H](C)CN2C3=NC[C@H](Cc4ccccc4)N3C[C@H]2Cc2ccc(O)cc2)cc1Br	9	98*	30	10	1	-17	58*	57*
CC(=O)OC(C)(C)/C=C/C(=O)[C@](C)(O)C1[C@H](O)C[C@@]2(C)C3CC=C4C(C[C@H](O)C(=O)C4(C)C)[C@]3(C)C(=O)C[C@]12C (stereo not given in full)	15	100*	70	.	58	.	100*	1
C/C(CC(c1ccccc1)c1c(O)c2ccccc2oc1=O)=N\Nc1ccc([N+](=O)[O-])cc1[N+](=O)[O-] (stereo not given)	9	-8	30	11	10	-3	.	.
CC(C)c1oc(=O)cc2c1[C@@H](O)[C@H]1OC(=O)[C@@]3(C)CC[C@@H](O)[C@@]2(C)C13 (stereo not given in full)	9	63*	16	7	-11	-5	61*	65*
